Screening data from PubChem.
Sampled rows, rich in hits. Any-hit rate of the full collection: about 2.5%.
PglD inh = inhibitors of Campylobacter jejuni PglD acetyltransferase; 360,000 tested, 0.098% active; inhibition, % at 12.5 µM; purified PglD enzyme, DTNB colorimetric CoA detection; in the data active means inhibition above about 16%, passing the limit was not always enough; inconclusive means no clear call, values can overlap the other calls
E-sel inducer = E-selectin induction on HUVECs; P16581; HUVEC E-selectin immunofluorescence imaging; normalized: neutral wells 0, TNF-alpha wells 100; activation, % at 7.58 µM; 260,000 tested, 0.37% active;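 active means mean E-selectin-positive cell signal at least 10% of the positive control, reached in at least 60% of replicates, without over 20% cell loss; inconclusive means no rule given, readout overlaps actives, possibly toxicity-flagged; inactive means the rest, including those meeting only one limit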
Target sequence (P16581 whole entry, looked up): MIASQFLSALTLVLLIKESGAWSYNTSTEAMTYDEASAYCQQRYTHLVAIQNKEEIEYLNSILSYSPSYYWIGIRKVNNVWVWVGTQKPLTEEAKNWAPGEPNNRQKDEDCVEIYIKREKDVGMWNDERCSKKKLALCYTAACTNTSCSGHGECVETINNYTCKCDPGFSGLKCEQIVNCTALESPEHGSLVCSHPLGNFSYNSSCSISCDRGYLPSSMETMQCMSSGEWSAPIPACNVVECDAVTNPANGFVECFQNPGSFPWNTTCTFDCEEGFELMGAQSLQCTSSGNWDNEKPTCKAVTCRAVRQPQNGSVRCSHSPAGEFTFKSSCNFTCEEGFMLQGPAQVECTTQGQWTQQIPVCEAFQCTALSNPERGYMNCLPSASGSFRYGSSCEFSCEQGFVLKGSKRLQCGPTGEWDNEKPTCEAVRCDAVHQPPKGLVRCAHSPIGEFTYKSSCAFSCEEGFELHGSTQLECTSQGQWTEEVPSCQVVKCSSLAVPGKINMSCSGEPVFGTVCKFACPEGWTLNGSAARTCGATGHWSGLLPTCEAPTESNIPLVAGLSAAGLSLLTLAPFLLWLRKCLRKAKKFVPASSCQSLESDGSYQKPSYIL
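Test system: HUVEC; input: 3,000 HUVEC/well; measured by: immunofluorescence imaging; read-out: % PE-positive cells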
SIRT5 inh = inhibitors of human sirtuin-5 desuccinylase; Q9NXA8; Purified SirT5, succinyl-peptide AMC, trypsin-coupled fluorescence; inhibition, % at 15 µM; 330,000 tested, 1.1% active; AID 652115; in the data active means inhibition above about 15%; inconclusive means no clear call, values can overlap the other calls
ERAP1 HTS inh = blocks human ERAP1 aminopeptidase activity; recombinant ERAP1, Leu-AMC fluorescence, 60 min; inhibition, % at 10.7 µM; 340,000 tested, 0.15% active; Q9NZ08;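 active means mean replicate inhibition of at least 30%, or all replicates individually reaching that 30% level; inactive means mean below 30% and not every replicate reaching it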;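 further: 0% = neutral control wells and 100% = L-leucinethiol positive control wells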
DENV2 CPE = protects cells from dengue virus 2 cytopathic effect; CPE inhibition, % at 9.99 µM; DENV2-infected cells, cytopathic effect rescue, plate reader; 350,000 tested, 1.7% active; in the data active means CPE inhibition above about 20%, passing the limit was not always enough; inconclusive means no clear call, values can overlap the other calls; tested in BHK-21 cells;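 further: 0% = median of neutral control wells and 100% = median of positive control wells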
* hit, by the source's call; ! = not active in a repeat.

Screening Cc1ccc2nc(NC(=O)CN3CCOCC3)sc2c1 returned PglD inh 2.
Screening CN1C(=O)/C(=C2\SC(=S)N(CCCCCC(=O)O)C2=O)c2ccccc21 returned PglD inh 1, E-sel inducer 4, SIRT5 inh -3, ERAP1 HTS inh -4 and DENV2 CPE -5.
`C[C@@H]1CN([C@@H](C)CO)C(=O)c2cc(NC(=O)NC3CCCCC3)ccc2O[C@@H]1CN(C)CC1CCCCC1` gave PglD inh -1, SIRT5 inh -1, ERAP1 HTS inh 1 and DENV2 CPE 60*.
Cc1ccc(S(=O)(=O)Nc2ccc3c(c2)CC(=O)N([C@@H](C)CO)C[C@@H](C)[C@@H](CN(C)Cc2ccc(Oc4ccccc4)cc2)O3)cc1 was read as PglD inh -2, E-sel inducer -1, SIRT5 inh 18*, ERAP1 HTS inh -1 and DENV2 CPE 9.
For Cc1ccc(NC(=O)N2CCCC2)cc1Cl the results were SIRT5 inh 0, ERAP1 HTS inh 3 and DENV2 CPE -4.
`COCC(=O)N(C)C[C@H]1Oc2ncc(Br)cc2C(=O)N([C@@H](C)CO)C[C@H]1C` gave PglD inh -8, E-sel inducer -1, SIRT5 inh 17*!, ERAP1 HTS inh 4 and DENV2 CPE -2.
CC(C)NC(=O)N(C)C[C@@H]1Oc2ncc(-c3ccccc3F)cc2C(=O)N([C@@H](C)CO)C[C@H]1C was read as PglD inh 0, E-sel inducer 0, SIRT5 inh -2, ERAP1 HTS inh 2 and DENV2 CPE 23*.
Screening COC(=O)C(C)n1nnc2sc(-c3ccccc3)cc2c1=O (stereo not drawn) returned E-sel inducer 0, SIRT5 inh -3, ERAP1 HTS inh 0 and DENV2 CPE -4.
COc1ccc(CCC(C)NCc2ccc(C(F)(F)F)cc2)cc1 (stereo not drawn) was read as PglD inh 2, E-sel inducer 0, SIRT5 inh -2, ERAP1 HTS inh 0 and DENV2 CPE 19.
Screening CCCN1C[C@H](C)[C@H](OC)CN(C)C(=O)c2cc(NC(=O)c3ccccc3F)ccc2OC[C@H]1C returned PglD inh -1, E-sel inducer 3, SIRT5 inh -3, ERAP1 HTS inh 0 and DENV2 CPE -4.
COc1ccc(C(=O)N2CCN(S(=O)(=O)c3ccc(C)cc3)CC2)cc1S(=O)(=O)N1CCOCC1 was read as PglD inh 0, E-sel inducer 1, SIRT5 inh 20* and DENV2 CPE -5.
`O=S(=O)(c1ccc(F)cc1)N1CCCCN2[C@H](CO)[C@H](c3ccc(-c4cncnc4)cc3)[C@H]2C1` gave PglD inh 3, E-sel inducer 0, SIRT5 inh 5, ERAP1 HTS inh 2 and DENV2 CPE 3.
`O=C(CCN1CCCCC1)NCC[C@H]1CC[C@H](NC(=O)C2CCC2)[C@@H](CO)O1` gave PglD inh -2, E-sel inducer 0, SIRT5 inh 0, ERAP1 HTS inh -4 and DENV2 CPE 23*.
`C[C@H](CO)N1C[C@H](C)[C@H](CN(C)C(=O)Nc2ccc(C(F)(F)F)cc2)OCCCC[C@H](C)Oc2ccc(NS(=O)(=O)c3ccccc3)cc2C1=O` gave PglD inh 4, E-sel inducer 0, SIRT5 inh 0, ERAP1 HTS inh -7 and DENV2 CPE 41*.
Screening Cc1noc(C)c1NC(=O)N(C)C[C@@H]1Oc2ccc(NC(=O)c3ccncc3)cc2C(=O)N([C@H](C)CO)C[C@@H]1C returned PglD inh 1, E-sel inducer 421*, SIRT5 inh 0, ERAP1 HTS inh -2 and DENV2 CPE -7.
Screening Cc1noc(C)c1NC(=O)Nc1ccc2c(c1)CC(=O)N([C@@H](C)CO)C[C@@H](C)[C@H](CN(C)S(=O)(=O)c1cccs1)O2 returned PglD inh 0, E-sel inducer 12, SIRT5 inh -2, ERAP1 HTS inh 0 and DENV2 CPE 1.
For COc1ccc(NC(=O)C2Cc3c(-c4cccc(C(C)=O)c4)ccnc3O2)cc1OC (stereo not drawn) the results were PglD inh 1, E-sel inducer 0, SIRT5 inh 0, ERAP1 HTS inh 0 and DENV2 CPE inconclusive.
`Cc1ccc(NC(=O)CCN2CCN(CCO)CC2)cc1Br` gave PglD inh -6, ERAP1 HTS inh 1 and DENV2 CPE 20*.
COc1ccc(OC)c(C(C)NC(=S)NC2CCCCC2)c1 (stereo not drawn) was read as PglD inh 1, E-sel inducer 0, SIRT5 inh -2, ERAP1 HTS inh 2 and DENV2 CPE 7.
Screening COc1ccc(C(=O)NC(=S)N2CCC(C)CC2)cc1 returned PglD inh 3.
COc1ccc(NC(=O)N(C)C[C@@H]2Oc3ccc(NC(=O)C4CC4)cc3CC(=O)N([C@H](C)CO)C[C@H]2C)cc1 was read as PglD inh 0, E-sel inducer 0, SIRT5 inh -2, ERAP1 HTS inh -2 and DENV2 CPE 3.
`CC(Oc1ccccc1Cl)C(=O)N1CCOCC1` (stereo not drawn) gave E-sel inducer 1, SIRT5 inh 0, ERAP1 HTS inh -2 and DENV2 CPE 107*.
`O=c1[nH]c2cc(Cl)c([N+](=O)[O-])nc2[nH]1` gave E-sel inducer -3, SIRT5 inh -3, ERAP1 HTS inh -3 and DENV2 CPE 4.
CNC(=O)/C(C#N)=C\c1ccc(CNS(=O)(=O)c2ccc(Cl)cc2)o1 was read as E-sel inducer 2, SIRT5 inh 6, ERAP1 HTS inh 33* and DENV2 CPE 6.
Screening COc1ccc(Nc2cc(C)c3cc([N+](=O)[O-])ccc3n2)cc1 returned PglD inh -2, E-sel inducer 0, SIRT5 inh -5, ERAP1 HTS inh -2 and DENV2 CPE 28*.
O=C(c1ccc2c(c1)CCN2S(=O)(=O)c1ccccc1)N1CCN(c2ccccc2)CC1 was read as PglD inh -2, SIRT5 inh -3, ERAP1 HTS inh -1 and DENV2 CPE 0.
For CC(C)(C(=O)N1CCC1(C)C(=O)Nc1ccccc1Br)c1ccccc1 (stereo not drawn) the results were PglD inh -1, E-sel inducer 0, SIRT5 inh 4, ERAP1 HTS inh -6 and DENV2 CPE 25*.
